Experimental data as given in ChEMBL document CHEMBL4011604, “Bishomoisoprenoid triazole bisphosphonates as inhibitors of geranylgeranyl diphosphate synthase” (Bioorg Med Chem, 2017).
pIC50: −log10 of the molar value. Active and inactive are the calls of the source. The calls are words filed in the database; no cut-off is given here.

What was measured:
[1] = molecular target: T1, Geranylgeranyl pyrophosphate synthase (Homo sapiens, UniProt O95749); assay: Inhibition of recombinant GGDPS (unknown origin) using FPP as substrate pretreated for 10 mins followed by substrate addition after 30 mins in presence of [14C]-IPP by liquid scintillation counting analysis
T1 sequence (O95749 whole entry): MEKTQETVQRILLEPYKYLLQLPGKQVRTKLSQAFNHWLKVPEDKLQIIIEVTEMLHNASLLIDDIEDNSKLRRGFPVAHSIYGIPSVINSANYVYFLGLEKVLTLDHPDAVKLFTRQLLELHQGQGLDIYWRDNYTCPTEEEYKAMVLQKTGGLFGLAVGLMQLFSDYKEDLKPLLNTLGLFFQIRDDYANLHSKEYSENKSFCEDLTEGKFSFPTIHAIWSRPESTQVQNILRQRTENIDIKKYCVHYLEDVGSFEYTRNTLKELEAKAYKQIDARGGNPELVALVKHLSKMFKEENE
Method in brief: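 Recombinant GGDPS from a commercial source; compounds tested in duplicate at multiple concentrations, three independent experiments. IC50 values from concentration-response curves by Chou–Talalay median-effect analysis.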

[2] = molecular target: T2, Geranylgeranyl transferase type I (Homo sapiens) (UniProt P49354+P53609); assay: Inhibition of GGTase1 in human RPMI8226 cells assessed as decrease in Rap1a geranylgeranylation at 0.1 to 50 uM after 48 hrs by Western blot method; format: cell-based
Method in brief: (§1)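 RPMI-8226 myeloma cells exposed 48 h to test compounds over a range of concentrations, lovastatin 10 μM as positive control. Whole-cell RIPA lysates with protease/phosphatase inhibitors, protein by BCA; equal protein run on SDS-PAGE and immunoblotted with antibody recognising only unmodified Rap1a, β-tubulin as loading control, HRP secondary with ECL detection.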

[3] = molecular target: geranylgeranyltransferase type-I (Rattus norvegicus, UniProt P53610+Q04631); assay: Inhibition of recombinant rat GGTase1 expressed in Escherichia coli using GGDP as substrate measured after 2 hrs by dansyl-GCVLS dye based fluorescence assay
Method in brief: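 Recombinant GGTase I 24 nM added to 50 mM HEPPSO, 5 mM TCEP-HCl containing 10 μM GGDP and 5 μM dansyl-GCVLS. Incubated 2 h at 30 °C with or without compound, with prenylation tracked as dansyl fluorescence increase (ex 340 / em 520 nm) over time. IC50 from Chou–Talalay curve fitting.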

[4] = Inhibition of recombinant rat FTase using FDP as substrate measured after 1 hr by dansyl-GCVLS dye based fluorescence assay
Method in brief: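 Recombinant FTase 18 nM started reactions in 50 mM HEPPSO, 5 mM TCEP-HCl, 5 mM MgCl2 with 10 μM FDP and 5 μM dansyl-GCVLS, 30 °C for 1 h, with or without compound. Peptide prenylation followed as rise in dansyl fluorescence (ex 340 / em 520 nm) over time. IC50 by Chou–Talalay analysis.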

[5] = species: Homo sapiens; assay: Inhibition of Rab GGTase2 in human RPMI8226 cells assessed as decrease in Rab GTPase geranylgeranylation by measuring accumulation of intracellular lambda light chain at 0.1 to 50 uM after 48 hrs by ELISA; format: cell-based
Method in brief: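 Intracellular lambda light chain in RPMI-8226 cells after 48 h incubation with compounds (lovastatin 10 μM positive control). Quantified by human lambda light chain ELISA on whole-cell lysate and normalised to BCA total protein. Results given as percent of untreated control, mean + SD, n=3. Significance by unpaired two-tailed t-test, p < 0.05.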

[6] = species: Homo sapiens; assay: Inhibition of Rab GGTase2 in human RPMI8226 cells assessed as decrease in Rab6 geranylgeranylation at 5 to 50 uM after 48 hrs by western blot analysis; format: cell-based
Method in brief: (§2)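 Membrane-bound Rab6 measured in RPMI-8226 cells treated 48 h (lovastatin 10 μM positive control). Cells lysed with Triton X-114 and the detergent (membrane) fraction immunoblotted for Rab6, with calnexin as loading control. Densitometry gives Rab6/calnexin relative to untreated cells.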

[7] = molecular target: T3, Farnesyl pyrophosphate synthase (Homo sapiens, UniProt P14324); assay: Inhibition of recombinant FDPS (unknown origin) using GPP as substrate pretreated for 10 mins followed by substrate addition after 30 mins in presence of [14C]-IPP by liquid scintillation counting method
T3 sequence (P14324 whole entry): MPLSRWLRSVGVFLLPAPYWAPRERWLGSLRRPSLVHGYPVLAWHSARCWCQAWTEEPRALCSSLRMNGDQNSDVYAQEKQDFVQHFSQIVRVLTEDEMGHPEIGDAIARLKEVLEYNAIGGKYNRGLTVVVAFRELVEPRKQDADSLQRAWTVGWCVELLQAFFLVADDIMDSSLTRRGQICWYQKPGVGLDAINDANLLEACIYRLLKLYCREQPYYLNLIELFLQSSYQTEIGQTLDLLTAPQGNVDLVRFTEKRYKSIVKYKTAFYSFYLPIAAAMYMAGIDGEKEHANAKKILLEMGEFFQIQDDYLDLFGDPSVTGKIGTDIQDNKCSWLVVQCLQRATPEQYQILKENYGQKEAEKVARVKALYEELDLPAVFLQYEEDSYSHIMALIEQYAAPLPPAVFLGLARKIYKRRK
Method in brief: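 Recombinant FDPS assayed by a previously described method, each concentration in duplicate, three independent experiments. IC50 derived from concentration-response curves by Chou–Talalay median-effect analysis.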

[8] = molecular target: T2, Geranylgeranyl transferase type I (Homo sapiens); assay: Inhibition of GGTase1 in human RPMI8226 cells assessed as decrease in Rap1a geranylgeranylation at 0.5 uM after 48 hrs by Western blot method; format: cell-based; method in brief: as §1
[9] = species: Homo sapiens; assay: Inhibition of Rab GGTase2 in human RPMI8226 cells assessed as disruption of Rab6 geranylgeranylation at 1 to 10 uM after 48 hrs by western blot analysis; format: cell-based; method in brief: as §2
[10] = species: Homo sapiens; assay: Inhibition of Rab GGTase2 in human RPMI8226 cells assessed as decrease in Rab GTPase geranylgeranylation by measuring accumulation of intracellular lambda light chain after 48 hrs by ELISA; format: cell-based
Method in brief: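 RPMI-8226 cells treated 48 h with varying compound concentrations (lovastatin 10 μM control). Intracellular lambda light chain in whole-cell lysate quantified by human lambda ELISA, normalised to total protein (BCA), expressed as percent of untreated control; mean + SD, n=3; unpaired two-tailed t-test, p < 0.05.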

[11] = molecular target: T2, Geranylgeranyl transferase type I (Homo sapiens); assay: Inhibition of GGTase1 in human RPMI8226 cells assessed as decrease in Rap1a geranylgeranylation after 48 hrs by Western blot method; format: cell-based
Method in brief: as §1, with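 “varying compound” for “test compounds over a range of”, “Whole-cell lysate made in” for “Whole-cell”, “buffer” for “lysates”, “SDS-PAGE, blotted to PVDF, probed” for “SDS-PAGE and immunoblotted”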

[12] = species: Homo sapiens; assay: Inhibition of Rab GGTase2 in human RPMI8226 cells assessed as decrease in Rab6 geranylgeranylation after 48 hrs by western blot analysis; format: cell-based
Method in brief: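 RPMI-8226 cells, 48 h with varying compound concentrations, lovastatin 10 μM as control. Cells lysed with Triton X-114; detergent (membrane) fraction immunoblotted for Rab6 with calnexin loading control. Rab6 band densitometry normalised to calnexin, then to untreated cells (relative intensity).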

## CC(C)=CCCCn1cc(CC(P(=O)(O)O)P(=O)(O)O)nn1
[1]
  pIC50: 5.44
[2]
  inhibition: Active
[3]
  pIC50: < 4.00
[4]
  pIC50: < 4.00
[5]
  inhibition: Active
[6]
  inhibition: Active
[7]
  pIC50: < 4.00

## CC(C)=CCC/C(C)=C/CCCn1cc(CC(P(=O)(O)O)P(=O)(O)O)nn1
[2]
  inhibition: Active
[3]
  pIC50: < 4.00
[4]
  pIC50: < 4.00
[5]
  inhibition: Active
[6]
  inhibition: Active
[7]
  pIC50: 4.48

## CC(C)=CCC/C(C)=C\CCCn1cc(CC(P(=O)(O)O)P(=O)(O)O)nn1
[8]
  inhibition: Active
[3]
  pIC50: < 4.00
[4]
  pIC50: < 4.00
[9]
  inhibition: Active
[5]
  inhibition: Active
[7]
  pIC50: 4.53

## CC(C)=CCC/C(C)=C/CCn1cc(CC(P(=O)(O)O)P(=O)(O)O)nn1
[1]
  pIC50: 6.77
[10]
  INH: 0.09 µM
[11]
  INH: 0.09 µM
[12]
  INH: 0.09 µM
